Among all 85,000 compounds or so, about 940 (1.1%) were called active. What follows is part of a selection rich in actives, with near analogues and random picks from the rest. Unmarked numbers belong to inactive results.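 The calls were made as follows: active = viability at or below 50% in the single dose screen; inactive = viability above 50%.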
Assay: antiproliferative effect on LL 47 fibroblasts – human, LL 47 cells, CellTiter-Glo luminescence, primary screen (AID 719);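 also: compound exposure lasted 72 h before the ATP readout; 100% = median luminescence of untreated cell-only wells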
Settings: LL 47 human lung fibroblast viability, ATP luminescence; at 10 µM; stronger effect = lower value
Method in brief: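 material = human LL 47 lung fibroblast cells | dosing = compounds added from tenfold dosing solution, 0.1% DMSO final | timing = overnight cell rest, 72 h compound treatment at 37 °C | measured by = CellTiter-Glo luminescence measuring cellular ATP | evaluation = % viability versus median cells-only luminescence | control set = cell-only wells, no compound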

SMILES	viability
CC1(C)NC(=O)N(CCCCSc2ccc(Cl)cc2)C1=O	95%
O=C(CSc1nnc(-c2ccccn2)n1-c1ccccc1)Nc1ccc2c(c1)OCO2	89.6%
COc1ccc(Nc2oc(-c3ccccc3Cl)nc2C#N)cc1	23.1% (active)
Cc1ccc(OCC(=O)Nc2ccc(-c3nnc(-c4ccco4)o3)cc2)cc1	91.8%
O=C(/C=C/c1ccc(Cl)cc1Cl)c1cccnc1	79%
Oc1c(Cl)cc(Cl)c(Cl)c1Cc1c(O)c(Cl)cc(Cl)c1Cl	46.4% (active)
CC(C)CNC(=O)CC(c1ccccc1)c1c(O)ccc2ccccc12 (centres undefined)	94.7%
c1ccc(-n2nc3ccccc3n2)cc1	100%
CNc1nc(SC)nc(N(C#N)CC(=O)OC)n1	107%
CCCCOc1ccc(N(CC(=O)NCC2CCCO2)C(=O)CCC(=O)Nc2cc(C)ccn2)cc1 (centres undefined)	91.1%
CCCn1nnc2sc3c(c2c1=O)CCC(C)C3 (centres undefined)	88.2%
Cc1cccc(NC(=O)Nc2cccc(Oc3c(F)c(F)c(F)c(F)c3F)c2)c1	49.6% (active)
O=C(c1cc2sccc2n1Cc1ccc(F)cc1)N1CCc2ccccc21	95.6%
O=C(c1cccc(C(=O)N2CCN(c3ccc(F)cc3)CC2)c1)N1CCN(c2ccc(F)cc2)CC1	97.2%
O=C(CN1CCCCCC1)N1c2ccccc2Sc2ccc(C(F)(F)F)cc21	96%
Cc1cc(C)c2c(n1)nn1c(-n3ccnc3)cc(C)nc21	101%
N#CC1=C(N)Oc2c(sc3ccccc23)C1c1ccco1 (centres undefined)	20.2% (active)
CCCCNS(=O)(=O)c1ccc(S(=O)(=O)n2cnc3ccccc32)cc1	107%
CC(C)N1C(=S)SC(C)(C)C1n1oc(=O)n(-c2ccc(Cl)c(Cl)c2)c1=O (centres undefined)	87.5%
O=C(Cn1c(-c2cscn2)nc2ccccc21)Nc1ccc(Cl)cc1	90.7%
CCOc1ccc(N=C2NC(=O)S/C2=C\c2ccc(O)cc2)cc1	102%
COc1ccc(C)cc1S(=O)(=O)NCCc1ccccc1	97.6%

SMILES	viability
CCC(C(=O)NCc1ccc(OC)cc1)n1nc(C)n2c(cc3occc32)c1=O (centres undefined)	95.5%
Cc1ccc(-c2noc(CSc3nnc(-c4ccncc4)n3-c3ccc(F)cc3)n2)cc1	80.8%
c1ccc2c(c1)C(=NC1CCCCC1)NC2=NC1CCCCC1	40.6% (active)
Cc1nc2ccc(C(=O)O)cc2[nH]1	104%
COC(=O)COc1ccc(S(=O)(=O)Nc2ccc(NC(C)=O)cc2)cc1	104%
CCOc1ccc(Cn2nnc(C(=O)Nc3ccc(OC)cc3OC)c2N)cc1	81.2%
CC(=O)Oc1cc2c(C(=O)NCCN3CCOCC3)c(C)oc2c2ccccc12	8.08% (active)
COc1ccc(CNCCCO)cc1OC	95.2%
Cc1ccccc1CSCCNC(=O)c1ccc(Cl)c(S(=O)(=O)N2CCOCC2)c1	97.8%
CCC(=O)Nc1sc(C(=O)N2CCCCC2)c(C)c1C#N	98%
CN(C)S(=O)(=O)c1ccc(N2CCCC2)c(C(=O)NCc2ccccc2)c1	98.3%
COC(=O)c1sc(NC(=O)c2ccc(OC)cc2OC)nc1C	91.9%
COC(=O)c1ccccc1Sc1c(/C=N/OCc2ccc(Cl)cc2)c(C(F)(F)F)nn1C	92.7%
CCn1c(/C=C/c2ccc([N+](=O)[O-])o2)nc2ccccc2c1=O	9.18% (active)
Cc1ccc(C)c(NC2=NCC(=O)N2c2ccc3c(c2)OCCO3)c1	120%
CC1=C(C(=O)Nc2ccccc2)C(c2ccco2)C(C#N)=C(SCC(N)=O)N1 (centres undefined)	88.2%
Cc1ccoc1C(=O)Nc1cccc(Oc2ccccc2)c1	103%
CCCc1[nH]nc2c1C(c1ccc(OC(=O)c3ccco3)cc1)C(C#N)=C(N)O2 (centres undefined)	95.1%
O=C(CCn1c(SCC(=O)c2ccccc2)nc2ccccc2c1=O)NCc1ccc(F)cc1	103%
COc1ccccc1Nc1nc(N)nc(CN(C)C2CCCCC2)n1	94.3%
O=C(NCCSCc1ccccc1)c1ccc(Cl)c(S(=O)(=O)N2CCOCC2)c1	92.8%
COc1ccccc1NC1=NC2(CCCC2)N=C(N)N1	93%

SMILES	viability
Nc1nonc1-c1nc2ccccc2n1Cc1ccc(F)cc1	52.3%
COc1ccc(CC(=O)Nc2ccc(-c3nnc(-c4ccc(C)cc4)o3)cc2)cc1	30.9% (active)
COC(=O)c1ccccc1NC(=O)Cc1ccccc1OC	102%
CC1=CC(C)(C)Nc2ccc(OC(=O)CN3C(=O)C4CCCCC4C3=O)cc21 (centres undefined)	39.7% (active)
COc1ccc(C2=CC(c3cccc(OC)c3)n3nnnc3N2)cc1 (centres undefined)	86.1%
Cc1cc(SCC(=O)c2ccccc2)nc(SCC(=O)c2ccccc2)n1	102%
COc1ccccc1NC1=NC(c2ccc(Cl)cc2)N=C(N)N1 (centres undefined)	45.8% (active)
CCOc1ccc(-n2c(N)c(C(=O)NCC3CCCO3)sc2=S)cc1 (centres undefined)	101%
CC(C)CCNc1nc(N2CCCC2)c2c(c1C#N)CCN(C)C2	30.8% (active)
COc1ccc(CC(=O)Nc2ccc(-c3nnc(-c4ccccc4)o3)cc2)cc1	105%
CCOC(=O)c1ccc2c(c1)nc(C)n2CC	103%
Cn1c(C(=O)NCCN2CCc3ccccc3C2)cc2c(=O)[nH]c3ccccc3c21	93.3%
Cn1c(NC(=O)c2ccc3c(c2)OCO3)cc(=O)n(C)c1=O	97%
COc1ccc(CN(CC(=O)NC2CCCC2)C(=O)CCC(=O)Nc2cc(C)on2)cc1	101%
O=C(CC(O)(C(F)(F)F)C(F)(F)F)Nc1ccc(Cl)c(Cl)c1	22.4% (active)
CCCCN(CCCC)C(=O)CCS(=O)(=O)c1ccc2c(c1)n(C)c(=O)c(=O)n2C	96.8%
CC(C)CC(N=C1NC(C)(C)Cc2ccccc21)C(=O)O (centres undefined)	111%
COc1ccccc1N1CCN(Cc2nnnn2CCc2ccccc2)CC1	101%
O=C1Nc2ccccc2C12Nc1ccccc1S2 (centres undefined)	92.1%
CC1(C)CC(=O)C=C(N2CCCC2)C1	112%

Reference: PubChem BioAssay AID719 (SRMLSC, 2007)
